Laboratory results taken from ChEMBL document CHEMBL1124884, “Potent renin inhibitory peptides containing hydrophilic end groups” (J Med Chem, 1990).
Values after ≈ are worked out from the molar mass of the structure shown. *1 amine or outer side, *2 acyl side, *3 side chain or, on linkers, in order; H or OH if unused. Where a SMILES comes first, the peptide text is derived from it. [ ]: non-standard residue; d: D form. The star is where a group is joined. Leuψ((S)CH(OH)CH2)dVal = CC(C)C[C@H](N[*:1])[C@@H](O)C[C@@H](C(=O)[*:2])C(C)C; X2 = OC[C@H]1O[C@H](O)[C@H](N*)[C@@H](O)[C@H]1O; NMeH = CN[C@@H](Cc1c[nH]cn1)C(=O)O; NHCH2(2-pyridyl) = c1ccc(CN*)nc1; NHC(CH2OH)3 = OCC(CO)(CO)N*; Boc = CC(C)(C)OC(=O)*; CO = O=C([*:1])[*:2]

What was measured:
[1] = Solubility in water at 37 degrees Centigrade; format: physicochemical; conditions: read-out: S
How it was run: (§1)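 Visual estimate: compound added to distilled water in a series of clear tubes at 1-100 mg/mL, tubes shaken, observed first at 25 °C and again after 30 min in a 37 °C water bath.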

[2] = Solubility in water at 25 degrees Centigrade; format: physicochemical; conditions: read-out: S; how it was run: as §1
Renin (Homo sapiens) [3] = molecular target: Renin (Homo sapiens) (UniProt P00797); test: Tested in vitro for inhibitory activity against plasma renin in human plasma
Renin (Homo sapiens) [4] = molecular target: Renin (Homo sapiens) (UniProt P00797); test: Maximum hypotensive activity, the magnitude of the human renin dependent blood pressure component was measured (administered intravenously.)
Renin (Homo sapiens) [5] = molecular target: Renin (Homo sapiens) (UniProt P00797); test: Maximum hypotensive activity, the magnitude of the human renin dependent blood pressure component was measured. (administered perorally)

Renin (Homo sapiens), sequence (P00797 whole entry, looked up): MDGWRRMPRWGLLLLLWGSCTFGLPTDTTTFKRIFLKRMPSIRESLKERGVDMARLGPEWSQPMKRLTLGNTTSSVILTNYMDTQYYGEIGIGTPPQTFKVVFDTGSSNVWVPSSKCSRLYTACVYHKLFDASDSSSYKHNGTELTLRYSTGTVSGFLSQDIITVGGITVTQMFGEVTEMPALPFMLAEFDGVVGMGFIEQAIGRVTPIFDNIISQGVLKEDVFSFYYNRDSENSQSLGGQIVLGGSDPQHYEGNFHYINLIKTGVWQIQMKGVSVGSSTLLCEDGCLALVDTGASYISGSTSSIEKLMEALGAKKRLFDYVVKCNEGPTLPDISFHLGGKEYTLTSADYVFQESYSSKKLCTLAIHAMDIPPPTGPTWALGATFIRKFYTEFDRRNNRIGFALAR

Row | solubility [1] [µg/mL] | solubility [2] [µg/mL] | IC50 (Renin (Homo sapiens) [3]) [pM] | SMILES | Hypotensive activity (Renin (Homo sapiens) [4]) [mmHg] | Hypotensive activity (Renin (Homo sapiens) [5]) [mmHg]
1 | 1000 (≈ 1020 µM) | 1000 (≈ 1020 µM) | 330 | CC[C@H](C)[C@H](NC(=O)[C@H](C[C@H](O)[C@H](CC(C)C)NC(=O)[C@H](Cc1c[nH]cn1)N(C)C(=O)[C@H](Cc1ccccc1)NC(=O)[C@@H]1CCCN1C(=O)NC(CO)(CO)CO)C(C)C)C(=O)NCc1ccccn1 ({NHC(CH2OH)3-CO}-PF[NMeH][Leuψ((S)CH(OH)CH2)dVal]I-{NHCH2(2-pyridyl)}) | 40 | 38
2 | < 1000 | < 1000 | 260 | CC[C@H](C)[C@H](NC(=O)[C@H](C[C@H](O)[C@H](CC(C)C)NC(=O)[C@H](Cc1c[nH]cn1)N(C)C(=O)[C@H](Cc1ccccc1)NC(=O)[C@@H]1CCCN1C(=O)OC(C)(C)C)C(C)C)C(=O)NCc1ccccn1 (Boc-PF[NMeH][Leuψ((S)CH(OH)CH2)dVal]I-{NHCH2(2-pyridyl)}) | 25 | 24
3 | < 1000 | 1000 (≈ 1060 µM) | 260 | CC[C@H](C)[C@H](NC(=O)[C@H](C[C@H](O)[C@H](CC(C)C)NC(=O)[C@H](Cc1c[nH]cn1)N(C)C(=O)[C@H](Cc1ccccc1)NC(=O)[C@@H]1CCCN1C(=O)OC(C)(C)C)C(C)C)C(=O)NC(CO)(CO)CO (Boc-PF[NMeH][Leuψ((S)CH(OH)CH2)dVal]I-{NHC(CH2OH)3}) | 30 | 35
4 | < 2000 | < 2000 | 490 | CC[C@H](C)[C@H](NC(=O)[C@H](C[C@H](O)[C@H](CC(C)C)NC(=O)[C@H](Cc1cnc[nH]1)N(C)C(=O)[C@H](Cc1ccccc1)NC(=O)[C@@H]1CCCN1C(=O)N[C@@H]1[C@@H](O)[C@@H](O)[C@@H](CO)O[C@@H]1O)C(C)C)C(=O)NCc1ccccn1 ({X2-CO}-PF[NMeH][Leuψ((S)CH(OH)CH2)dVal]I-{NHCH2(2-pyridyl)}) | – | –
5 | – | – | – | CC[C@H](C)[C@H](NC(=O)[C@H](C[C@H](O)[C@H](CC(C)C)NC(=O)[C@H](Cc1c[nH]cn1)N(C)C(=O)[C@H](Cc1ccccc1)NC(=O)[C@@H]1CCCN1C(=O)N[C@@H]1[C@@H](O)[C@@H](O)[C@@H](CO)O[C@@H]1O)C(C)C)C(=O)NCc1ccccn1 ({X2-CO}-PF[NMeH][Leuψ((S)CH(OH)CH2)dVal]I-{NHCH2(2-pyridyl)}) | 36 | 37
